# Assay results taken from ChEMBL document CHEMBL3352004, “(7-Benzyloxy-2,3-dihydro-1H-pyrrolo[1,2-a]indol-1-yl)acetic Acids as S1P1 Functional Antagonists” (ACS Med Chem Lett, 2014).
# Active and inactive are the calls of the source. No cut-off for these calls is given here.
# Key:
# [1] = Activation of Inward rectifier potassium channel in human atrial myocytes; type: cell-based; details: Cardiac atrium
# [2] = target: Sphingosine 1-phosphate receptor 3 (Homo sapiens, UniProt Q99500); experiment: Agonist activity at human S1P3 receptor by beta-arrestin recruitment assay
# [3] = target: T1, Sphingosine 1-phosphate receptor 4 (Homo sapiens, UniProt O95977); experiment: Agonist activity at human S1P4 receptor by beta-arrestin recruitment assay
# T1 sequence (O95977 whole entry): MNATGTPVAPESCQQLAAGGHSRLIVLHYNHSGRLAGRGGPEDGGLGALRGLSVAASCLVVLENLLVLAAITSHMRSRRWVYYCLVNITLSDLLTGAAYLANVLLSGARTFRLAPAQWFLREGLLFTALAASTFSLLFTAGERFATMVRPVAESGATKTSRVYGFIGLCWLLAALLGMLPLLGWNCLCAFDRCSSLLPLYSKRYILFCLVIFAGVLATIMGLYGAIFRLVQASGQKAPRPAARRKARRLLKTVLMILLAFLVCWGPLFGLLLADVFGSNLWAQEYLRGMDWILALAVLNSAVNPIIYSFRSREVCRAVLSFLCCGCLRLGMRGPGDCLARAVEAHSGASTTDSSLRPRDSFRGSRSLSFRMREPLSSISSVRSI
# [4] = target: Sphingosine 1-phosphate receptor 1 (Rattus norvegicus) (UniProt P48303); experiment: Agonist activity at rat S1P1 receptor assessed as cAMP accumulation by HTRF assay relative to S1P; type: functional
# Cytochrome P450 2C9 = Cytochrome P450 2C9 (Homo sapiens, UniProt P11712); experiment: Inhibition of CYP2C9 (unknown origin); type: ADME
# [5] = target: Voltage-gated inwardly rectifying potassium channel KCNH2 (Homo sapiens, UniProt Q12809); experiment: Binding affinity to human ERG
# [6] = Tmax in Sprague-Dawley rat at 1 mg/kg, po; type: ADME, organism-based; set-up: dose 1 mg/kg, route oral; details: in vivo
# [7] = target: P2Y purinoceptor (Rattus norvegicus); experiment: Binding affinity to P2Y purinoceptor (rat) by [35S]dATPalphaS competitive binding assay
# [8] = Ratio of drug level in brain to plasma in Sprague-Dawley rat; type: ADME; details: read-out: BPR
# In short: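 Abbreviated rat CNS distribution: a single 1.0 mg/kg oral dose, with brain and plasma drug levels measured over 6 h. Brain-to-plasma ratio derived from these levels.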
# [9] = Elimination half life in Sprague-Dawley rat at 1 mg/kg, po; type: ADME, organism-based; set-up: dose 1 mg/kg, route oral; details: in vivo, read-out: beta t1/2 (converted)
# Rattus norvegicus [10] = organism: Rattus norvegicus; experiment: Toxicity in telemeterized rat assessed as effect on cardiovascular function; type: organism-based, Heart; details: in vivo
# Rattus norvegicus [11] = organism: Rattus norvegicus; experiment: Reduction in lymphocyte count in Sprague-Dawley rat; type: functional, organism-based
# In short: (§1)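 A PK/PD model relating plasma drug concentration to circulating lymphocyte counts was used to derive the plasma concentration that reduces lymphocytes by 50% (LL IC50, ng/mL).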
# [12] = target: Sphingosine 1-phosphate receptor 1 (Rattus norvegicus, UniProt P48303); experiment: Agonist activity at rat S1P1 receptor assessed as cAMP accumulation by HTRF assay; type: functional
# In short: (§2)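 S1P1 engagement measured as cyclase activity in a homogeneous time-resolved fluorescence (HTRF) assay.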
# [13] = target: Sphingosine 1-phosphate receptor 2 (Homo sapiens, UniProt O95136); experiment: Agonist activity at human S1P2 receptor by beta-arrestin recruitment assay
# [14] = target: T2, Sphingosine 1-phosphate receptor 1 (Homo sapiens, UniProt P21453); experiment: Agonist activity at human S1P1 receptor by beta-arrestin recruitment assay
# [15] = AUC (0 to infinity) in Sprague-Dawley rat at 1 mg/kg, iv or at 1 mg/kg, po; type: ADME, organism-based; details: plasma
# [16] = target: T2, Sphingosine 1-phosphate receptor 1; experiment: Agonist activity at human S1P1 receptor assessed as cAMP accumulation by HTRF assay; type: functional; in short: as §2
# [17] = Cmax in Sprague-Dawley rat at 1 mg/kg, po; type: ADME, organism-based; set-up: dose 1 mg/kg, route oral; details: in vivo
# [18] = target: T2, Sphingosine 1-phosphate receptor 1; experiment: Agonist activity at human S1P1 receptor assessed as cAMP accumulation by HTRF assay relative to S1P; type: functional
# [19] = target: Sphingosine-1-phosphate receptor 1 (Canis lupus familiaris) (UniProt W5VNF7); experiment: Agonist activity at dog S1P1 receptor assessed as cAMP accumulation by HTRF assay relative to S1P; type: functional
# [20] = target: Sphingosine 1-phosphate receptor 1 (Mus musculus) (UniProt O08530); experiment: Agonist activity at mouse S1P1 receptor assessed as cAMP accumulation by HTRF assay relative to S1P; type: functional
# [21] = target: T3, Sphingosine 1-phosphate receptor 4 (Homo sapiens) (UniProt O95977); experiment: Agonist activity at human S1P4 receptor by beta-arrestin recruitment assay relative to S1P
# T3 sequence (whole entry): T1 sequence (O95977 whole entry)
# [22] = target: Sphingosine 1-phosphate receptor 1 (Macaca mulatta) (UniProt H9EUW9); experiment: Agonist activity at monkey S1P1 receptor assessed as cAMP accumulation by HTRF assay relative to S1P; type: functional
# [23] = Volume of distribution at steady state in Sprague-Dawley rat at 1 mg/kg, iv; type: ADME, organism-based; set-up: dose 1 mg/kg, route intravenous; details: in vivo, read-out: Vdss
# [24] = target: Sphingosine-1-phosphate receptor 1 (Canis lupus familiaris, UniProt W5VNF7); experiment: Agonist activity at dog S1P1 receptor assessed as cAMP accumulation by HTRF assay; type: functional; in short: as §2
# [25] = Systemic clearance in Sprague-Dawley rat at 1 mg/kg, iv; type: ADME, organism-based; set-up: dose 1 mg/kg, route intravenous; details: in vivo
# [26] = target: T2, Sphingosine 1-phosphate receptor 1; experiment: Agonist activity at human S1P1 receptor by beta-arrestin recruitment assay relative to S1P
# [27] = target: T4, Sphingosine 1-phosphate receptor 5 (Homo sapiens, UniProt Q9H228); experiment: Agonist activity at human S1P5 receptor by beta-arrestin recruitment assay
# [28] = target: Sphingosine 1-phosphate receptor 1 (Macaca mulatta, UniProt H9EUW9); experiment: Agonist activity at monkey S1P1 receptor assessed as cAMP accumulation by HTRF assay; type: functional; in short: as §2
# [29] = Oral bioavailability in Sprague-Dawley rat at 1 mg/kg; type: ADME, organism-based; details: in vivo
# [30] = target: T4, Sphingosine 1-phosphate receptor 5; experiment: Agonist activity at human S1P5 receptor by beta-arrestin recruitment assay relative to S1P
# [31] = target: Sphingosine 1-phosphate receptor 1 (Mus musculus, UniProt O08530); experiment: Agonist activity at mouse S1P1 receptor assessed as cAMP accumulation by HTRF assay; type: functional; in short: as §2
# Mus musculus [32] = experiment: Reduction of disease index score in C57Bl/6 mouse experimental autoimmune encephalomyelitis model of multiple sclerosis at 0.1 to 0.3 mg/kg dosed for 24 days; type: functional, organism-based
# In short: (§3)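 Female C57Bl/6 mice with EAE, a demyelinating autoimmune disease induced to model MS, given compound orally at 0.1, 0.3 or 1.0 mg/kg for 24 days alongside a vehicle group. Clinical scoring began on day 10: 0 healthy; 1 limp tail or hind-limb weakness; 2 limp tail plus limb weakness, or weakness of ≥2 limbs; 3 severe limb weakness or single-limb paralysis; 4 paralysis of ≥2 limbs; 5 death. Mean group score reported.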
# Cytochrome P450 3A4 = Cytochrome P450 3A4 (Homo sapiens, UniProt P08684); experiment: Inhibition of CYP3A4 (unknown origin); type: ADME
# Cytochrome P450 2C19 = Cytochrome P450 2C19 (Homo sapiens, UniProt P33261); experiment: Inhibition of CYP2C19 (unknown origin); type: ADME
# [33] = Ratio of drug level in rat brain to plasma at 1 mg/kg, po dosed for 6 consecutive days; type: ADME, organism-based; set-up: dose 1 mg/kg, route oral; details: read-out: BPR
# In short: (§4)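 Repeat-dose rat CNS distribution: 1.0 mg/kg given on six consecutive days. Plasma, brain and CSF were sampled over the 24 h after the last dose. Average concentrations in brain and plasma gave the brain-to-plasma ratio.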
# Cytochrome P450 2D6 = Cytochrome P450 2D6 (Homo sapiens, UniProt P10635); experiment: Inhibition of CYP2D6 (unknown origin); type: ADME
# Mus musculus [34] = experiment: Reduction of disease index score in C57Bl/6 mouse experimental autoimmune encephalomyelitis model of multiple sclerosis at 0.1 mg/kg dosed for 24 days; type: functional, organism-based; set-up: dose 0.1 mg/kg; in short: as §3
# Cytochrome P450 1A2 = Cytochrome P450 1A2 (Homo sapiens, UniProt P05177); experiment: Inhibition of CYP1A2 (unknown origin); type: ADME
# Mus musculus [35] = experiment: Prevention of severity of disease in C57Bl/6 mouse experimental autoimmune encephalomyelitis model of multiple sclerosis at 1 mg/kg dosed for 24 days; type: functional, organism-based; set-up: dose 1 mg/kg; in short: as §3
# [36] = Solubility in water in crystal phase; type: physicochemical
# [37] = Solubility in water in L-lysine adduct form; type: physicochemical
# [38] = Cmax rat at 1000 mg/kg, po; type: ADME, organism-based; set-up: dose 1000 mg/kg, route oral; details: in vivo
# [39] = Drug level in rat plasma at 1 mg/kg, po dosed for 6 consecutive days; type: ADME, organism-based; set-up: dose 1 mg/kg, route oral; in short: as §4
# [40] = Drug level in rat brain at 1 mg/kg, po dosed for 6 consecutive days; type: ADME, organism-based; set-up: dose 1 mg/kg, route oral; details: read-out: Drug uptake; in short: as §4
# Mus musculus [41] = organism: Mus musculus; experiment: Reduction in lymphocyte count in mouse; type: functional, organism-based; in short: as §1
# [42] = Half life in human; type: ADME, organism-based; details: in vivo
# T2 sequence (P21453 whole entry): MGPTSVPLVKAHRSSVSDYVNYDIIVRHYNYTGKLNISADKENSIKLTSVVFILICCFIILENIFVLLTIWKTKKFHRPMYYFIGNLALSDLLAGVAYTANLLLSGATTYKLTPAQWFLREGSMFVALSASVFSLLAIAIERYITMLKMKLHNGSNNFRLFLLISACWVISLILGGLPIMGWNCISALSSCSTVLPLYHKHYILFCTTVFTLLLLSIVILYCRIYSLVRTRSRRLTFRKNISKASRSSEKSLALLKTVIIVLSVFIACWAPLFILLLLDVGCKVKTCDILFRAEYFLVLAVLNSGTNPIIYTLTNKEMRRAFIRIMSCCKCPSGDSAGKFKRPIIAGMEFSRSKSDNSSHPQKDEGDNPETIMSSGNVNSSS
# T4 sequence (Q9H228 whole entry): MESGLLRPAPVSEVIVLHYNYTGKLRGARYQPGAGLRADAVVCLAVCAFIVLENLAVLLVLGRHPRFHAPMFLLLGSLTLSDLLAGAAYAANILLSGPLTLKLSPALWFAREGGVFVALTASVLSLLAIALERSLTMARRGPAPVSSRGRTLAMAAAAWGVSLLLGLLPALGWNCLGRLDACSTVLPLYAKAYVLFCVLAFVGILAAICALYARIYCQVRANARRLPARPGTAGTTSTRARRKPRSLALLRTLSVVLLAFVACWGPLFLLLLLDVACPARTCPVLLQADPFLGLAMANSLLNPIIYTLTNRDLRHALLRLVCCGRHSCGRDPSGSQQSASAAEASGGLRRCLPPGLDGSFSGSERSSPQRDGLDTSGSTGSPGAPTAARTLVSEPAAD
# Voltage-gated inwardly rectifying potassium channel KCNH2, sequence (Q12809 whole entry): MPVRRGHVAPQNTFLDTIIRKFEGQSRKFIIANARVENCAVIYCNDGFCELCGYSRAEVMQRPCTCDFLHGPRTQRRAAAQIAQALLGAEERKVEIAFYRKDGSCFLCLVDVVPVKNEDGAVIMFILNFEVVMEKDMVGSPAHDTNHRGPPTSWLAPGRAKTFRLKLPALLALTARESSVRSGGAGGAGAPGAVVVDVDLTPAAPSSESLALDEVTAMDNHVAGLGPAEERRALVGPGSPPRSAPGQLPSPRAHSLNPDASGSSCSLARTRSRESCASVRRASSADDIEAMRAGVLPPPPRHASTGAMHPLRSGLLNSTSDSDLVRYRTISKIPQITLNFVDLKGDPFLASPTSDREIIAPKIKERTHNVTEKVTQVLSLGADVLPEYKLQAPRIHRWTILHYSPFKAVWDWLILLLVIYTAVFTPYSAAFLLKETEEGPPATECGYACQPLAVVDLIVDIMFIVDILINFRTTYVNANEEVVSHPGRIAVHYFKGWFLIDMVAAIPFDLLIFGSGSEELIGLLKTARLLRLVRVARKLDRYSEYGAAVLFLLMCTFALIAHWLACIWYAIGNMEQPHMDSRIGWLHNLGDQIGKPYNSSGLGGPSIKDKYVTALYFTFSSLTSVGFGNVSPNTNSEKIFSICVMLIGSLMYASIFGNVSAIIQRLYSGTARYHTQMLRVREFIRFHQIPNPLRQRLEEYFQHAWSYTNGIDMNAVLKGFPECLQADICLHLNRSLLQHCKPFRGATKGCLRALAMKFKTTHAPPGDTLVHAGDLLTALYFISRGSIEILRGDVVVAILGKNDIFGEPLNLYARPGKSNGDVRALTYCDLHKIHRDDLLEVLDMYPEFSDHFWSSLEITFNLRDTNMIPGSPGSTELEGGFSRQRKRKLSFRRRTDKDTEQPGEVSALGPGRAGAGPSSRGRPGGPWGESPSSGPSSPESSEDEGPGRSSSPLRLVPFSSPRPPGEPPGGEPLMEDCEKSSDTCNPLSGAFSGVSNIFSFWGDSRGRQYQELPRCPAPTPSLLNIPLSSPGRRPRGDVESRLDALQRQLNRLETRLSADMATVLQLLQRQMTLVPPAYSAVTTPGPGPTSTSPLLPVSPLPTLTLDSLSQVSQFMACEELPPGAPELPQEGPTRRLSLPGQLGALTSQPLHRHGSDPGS
# Sphingosine 1-phosphate receptor 1 (Mus musculus), sequence (O08530 whole entry): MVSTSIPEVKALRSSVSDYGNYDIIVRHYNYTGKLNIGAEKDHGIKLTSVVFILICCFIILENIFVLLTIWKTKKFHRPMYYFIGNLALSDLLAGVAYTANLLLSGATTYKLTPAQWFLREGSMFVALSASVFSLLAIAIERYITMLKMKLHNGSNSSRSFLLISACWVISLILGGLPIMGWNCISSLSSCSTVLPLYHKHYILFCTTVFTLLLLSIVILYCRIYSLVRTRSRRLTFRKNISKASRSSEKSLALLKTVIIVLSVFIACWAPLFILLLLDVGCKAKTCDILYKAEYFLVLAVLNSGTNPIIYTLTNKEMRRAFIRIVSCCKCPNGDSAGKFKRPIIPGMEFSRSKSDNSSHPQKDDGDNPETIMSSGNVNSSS
# Sphingosine 1-phosphate receptor 1 (Mus musculus, UniProt O08530), sequence (O08530 whole entry): as above
# Sphingosine 1-phosphate receptor 1 (Rattus norvegicus, UniProt P48303), sequence (P48303 whole entry): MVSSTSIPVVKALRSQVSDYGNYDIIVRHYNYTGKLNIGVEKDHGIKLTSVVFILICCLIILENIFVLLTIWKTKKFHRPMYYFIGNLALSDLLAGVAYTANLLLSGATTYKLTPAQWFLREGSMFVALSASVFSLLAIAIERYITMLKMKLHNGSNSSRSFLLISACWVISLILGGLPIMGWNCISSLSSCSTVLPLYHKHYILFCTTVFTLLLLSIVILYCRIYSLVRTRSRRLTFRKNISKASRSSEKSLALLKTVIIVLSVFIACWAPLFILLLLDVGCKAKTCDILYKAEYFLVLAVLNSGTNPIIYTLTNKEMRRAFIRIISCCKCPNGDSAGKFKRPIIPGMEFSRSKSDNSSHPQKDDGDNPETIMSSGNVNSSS
# Sphingosine 1-phosphate receptor 1 (Rattus norvegicus), sequence (P48303 whole entry): as above
# Sphingosine 1-phosphate receptor 3, sequence (Q99500 whole entry): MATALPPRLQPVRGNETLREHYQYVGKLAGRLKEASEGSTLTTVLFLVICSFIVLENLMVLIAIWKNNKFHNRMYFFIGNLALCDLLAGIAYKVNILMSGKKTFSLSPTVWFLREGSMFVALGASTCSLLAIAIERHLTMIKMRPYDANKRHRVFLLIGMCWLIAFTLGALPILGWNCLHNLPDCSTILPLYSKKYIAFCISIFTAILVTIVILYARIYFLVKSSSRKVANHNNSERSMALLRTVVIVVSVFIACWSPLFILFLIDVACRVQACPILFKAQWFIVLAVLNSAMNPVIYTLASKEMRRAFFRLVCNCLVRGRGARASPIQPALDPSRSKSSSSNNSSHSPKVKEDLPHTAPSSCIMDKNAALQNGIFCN
# Sphingosine-1-phosphate receptor 1 (Canis lupus familiaris), sequence (W5VNF7 as listed by the source): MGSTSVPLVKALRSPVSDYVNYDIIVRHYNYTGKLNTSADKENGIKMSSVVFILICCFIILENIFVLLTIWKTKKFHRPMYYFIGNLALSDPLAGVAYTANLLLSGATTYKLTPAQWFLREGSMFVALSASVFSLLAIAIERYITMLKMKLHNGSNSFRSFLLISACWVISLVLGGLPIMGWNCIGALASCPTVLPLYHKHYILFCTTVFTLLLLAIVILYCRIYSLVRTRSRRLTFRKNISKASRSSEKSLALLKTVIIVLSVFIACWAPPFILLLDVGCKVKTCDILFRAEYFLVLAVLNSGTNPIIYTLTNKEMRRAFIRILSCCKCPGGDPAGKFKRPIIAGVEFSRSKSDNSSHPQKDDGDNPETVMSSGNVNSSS
# Sphingosine-1-phosphate receptor 1, sequence (W5VNF7 whole entry): as the sequence (W5VNF7 as listed by the source) above
# Cytochrome P450 2C9, sequence (P11712 whole entry): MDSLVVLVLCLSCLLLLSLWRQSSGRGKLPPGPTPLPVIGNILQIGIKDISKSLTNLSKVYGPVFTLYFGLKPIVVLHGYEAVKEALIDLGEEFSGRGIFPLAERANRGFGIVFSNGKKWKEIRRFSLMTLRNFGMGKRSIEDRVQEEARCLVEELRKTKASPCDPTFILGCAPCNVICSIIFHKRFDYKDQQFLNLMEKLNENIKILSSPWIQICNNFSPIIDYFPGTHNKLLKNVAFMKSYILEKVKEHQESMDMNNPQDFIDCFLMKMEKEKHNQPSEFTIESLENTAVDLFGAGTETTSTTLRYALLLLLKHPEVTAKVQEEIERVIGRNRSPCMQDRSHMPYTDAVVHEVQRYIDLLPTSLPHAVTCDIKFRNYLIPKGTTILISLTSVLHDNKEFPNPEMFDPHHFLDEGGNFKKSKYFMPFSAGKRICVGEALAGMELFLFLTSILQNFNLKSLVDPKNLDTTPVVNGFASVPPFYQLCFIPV
# Sphingosine 1-phosphate receptor 2, sequence (O95136 whole entry): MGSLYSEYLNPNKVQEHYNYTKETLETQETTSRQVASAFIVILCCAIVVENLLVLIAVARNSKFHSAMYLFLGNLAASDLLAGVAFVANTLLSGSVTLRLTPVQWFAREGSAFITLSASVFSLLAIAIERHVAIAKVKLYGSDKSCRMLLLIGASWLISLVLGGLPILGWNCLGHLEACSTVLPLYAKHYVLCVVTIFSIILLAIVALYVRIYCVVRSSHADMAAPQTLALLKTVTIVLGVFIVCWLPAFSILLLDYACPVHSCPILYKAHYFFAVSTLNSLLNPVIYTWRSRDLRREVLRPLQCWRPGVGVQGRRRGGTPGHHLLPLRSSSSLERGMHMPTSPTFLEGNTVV
# Sphingosine 1-phosphate receptor 1 (Macaca mulatta, UniProt H9EUW9), sequence (H9EUW9 whole entry): as the sequence (P21453 whole entry) above, with P3S, H12L, I37T, K41R, S189P, I241M, E365D counted along it
# Sphingosine 1-phosphate receptor 1 (Macaca mulatta), sequence (H9EUW9 as listed by the source): as the sequence (P21453 whole entry) above, with P3S, H12L, I37T, K41R, S189P, I241M, E365D counted along it
smiles,measurement,setting,value
CCCCCCCCCCCCC/C=C/[C@@H](O)[C@@H](N)COP(=O)(O)O,EC50,[1],2.1 nM
CC(C)Oc1ccc(COc2ccc3c(c2)c(Cl)c2n3CC[C@@H]2CC(=O)O)cc1C#N,EC50,[2],> 10000 nM
same,EC50,[3],8600 nM
same,Emax,[4],93%
same,IC50,Cytochrome P450 2C9,8500 nM
same,Activity,[5],Not Active
same,Tmax,[6],4 h
same,IC50,[7]; read-out: IC50,390 nM
same,Kp,[8],0.09
same,half-life,[9],3.44 h
same,Activity,Rattus norvegicus [10],Non-toxic
same,IC50,Rattus norvegicus [11],0.0104 µg/mL
same,EC50,[12],0.072 nM
same,EC50,[13],> 10000 nM
same,EC50,[14],0.63 nM
same,AUC(0-inf),[15],4210 ng·h/mL
same,EC50,[16],0.025 nM
same,Cmax,[17],618 ng/mL
same,Emax,[18],94%
same,Emax,[19],66%
same,Emax,[20],104%
same,Emax,[21],85%
same,Emax,[22],96%
same,Vd,[23],0.9 L/kg
same,EC50,[24],0.049 nM
same,clearance,[25],3.2 mL/min/kg
same,Emax,[26],112%
same,EC50,[27],47 nM
same,EC50,[28],0.038 nM
same,bioavailability,[29],76.4%
same,Emax,[30],84%
same,EC50,[31],0.05 nM
CC(C)Oc1ccc(COc2ccc3c(c2)c(Cl)c2n3CC[C@@H]2CC(=O)O)cc1C(F)(F)F,EC50,[2],> 10000 nM
same,Activity,Mus musculus [32],Dose-dependent effect
same,EC50,[3],85 nM
same,IC50,Cytochrome P450 3A4,> 50000 nM
same,Emax,[4],81%
same,IC50,Cytochrome P450 2C9,> 50000 nM
same,Activity,[5],Not Active
same,Tmax,[6],4.67 h
same,IC50,[7],Not Active
same,Kp,[8],0.27
same,IC50,Cytochrome P450 2C19,> 50000 nM
same,half-life,[9],5.09 h
same,Activity,Rattus norvegicus [10],Non-toxic
same,IC50,Rattus norvegicus [11],0.0254 µg/mL
same,EC50,[12],0.05 nM
same,EC50,[13],> 10000 nM
same,EC50,[14],0.62 nM
same,AUC(0-inf),[15],6160 ng·h/mL
same,Kp at 6 days,[33],1.61
same,EC50,[16],0.021 nM
same,Cmax,[17],584 ng/mL
same,IC50,Cytochrome P450 2D6,> 50000 nM
same,Emax,[18],99%
same,Emax,[19],59%
same,Emax,[20],95%
same,Activity,Mus musculus [34],inactive
same,Emax,[21],29%
same,Emax,[22],84%
same,IC50,Cytochrome P450 1A2,> 50000 nM
same,Activity,Mus musculus [35],Active
same,EC50,[1],8.9 nM
same,solubility,[36],< 0.001 mg/mL
same,solubility,[37],> 100 mg/mL
same,Vd,[23],0.831 L/kg
same,Cmax,[38],72200 ng/mL
same,concentration at 6 days,[39],352 ng/mL
same,EC50,[24],0.049 nM
same,clearance,[25],1.54 mL/min/kg
same,Emax,[26],112%
same,EC50,[27],19 nM
same,EC50,[28],0.058 nM
same,bioavailability,[29],56.6%
same,Emax,[30],59%
same,concentration at 6 days,[40],568 ng/mL
same,EC50,[31],0.064 nM
same,IC50,Mus musculus [41],0.0183 µg/mL
CCCCCCCCc1ccc(CCC(N)(CO)CO)cc1 [FINGOLIMOD],half-life,[42],89 h
